The chains are these.
B1: tRNA (parent)
chain: GUUCCGUUGGCGUAAUGGUAACGCGUCUCCCUCCUAAGGAGAAGACUGCGGGUUCGAGUCCCGUACGGAACG

This sample holds only a part of the variants without activity.

The record followed here is the RNAGym collection of RNA variant scans (doi:10.1126/science.aae0568).

The variants in this series derive from B1. Kind of series: yeast fitness relative to wild type (ratio to wild type); higher = fitter; tRNA-Arg(CCU), competitive growth, 37 C, YPD. The procedure, abridged:
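Changes in genotype frequencies gave Darwinian fitness relative to wild type. Frequencies were read by 100-nucleotide paired-end sequencing of gene amplicons before and after pooled Saccharomyces cerevisiae strains, carrying tRNA-Arg(CCU) gene variants at the native locus, were competed in YPD at 37°C for 24 hours in six replicates. A genotype was kept only with ≥ 100 starting reads, and estimates < 0.5 were set to 0.5.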
As to U2A C31G C60G U64G, the yeast fitness came to 0.532. Turning to U8C C11A G25C C29U A65C A70U, the yeast fitness is at most 0.5. The result for G12A A45C reads 0.834. The value for G39C U53G was 0.578; that for U7A G50C U53C C55U was at most 0.5; that for G9A C30G A70U was 0.57. The result for U7G A15C G44A reads at most 0.5; that for U8G A37C U64A A70C, at most 0.5; that for U13C A36U G51C, at most 0.5.

For A14C C22U C55U C61G C62G, the yeast fitness is at most 0.5. The result for C11U U47C G51C A70G reads 0.669; that for U16A C24G A43C G63A, at most 0.5. For the variant U32A G52A, the yeast fitness was at most 0.5. The value for A20U U26A A43G was at most 0.5; that for G17A G23C U54A C61G was at most 0.5. U13A A20U C27U A42G U54C: the yeast fitness is at most 0.5. The result for C11A C34G U59G reads at most 0.5; that for C4U G10A G39C, 0.627. The result for A21C U54A reads 0.552; that for U2C U28A G44U, at most 0.5; that for G25A C30A C34A A69C, at most 0.5. The result for A15U U28A A40C C46G reads at most 0.5; that for C5G C49G G63A, 0.57. For the variant C29G C33U G44C G48C C55A, the yeast fitness is at most 0.5. G39C A43G G44C A45U C49G: the yeast fitness came to 0.563. The result for C22G A57U C66U reads 0.524. The value for A15U A42U C46U C55G was at most 0.5; that for C11G C33A G50C was at most 0.5. For the variant U2C C4A C27G C34G G51A, the yeast fitness amounted to 0.514.

On to C11U A15U A57G A69C, for which the yeast fitness is at most 0.5. The result for A36U C46U G51A U64C reads 0.597. The result for C4G A15U C29A G48A A65U reads 0.53.

Consider C4U U7A G10C C27G U32A, for which the yeast fitness is at most 0.5. The result for U2C A15U A20U reads at most 0.5.

As for C22A A36U, the yeast fitness stood at 0.586. On to G23C C31A, for which the yeast fitness is 0.633. The result for G41A C60A U64A reads at most 0.5; that for U26A A65U, 0.829; that for A15G G48A A65U, 0.759. Take U3A C29A A37G: the yeast fitness is at most 0.5. The value for G10C C34G A69U A70C was 0.711; that for C31U A36G A45U was 0.593. The result for C30A A36G reads 0.819. The result for U2G C4A U8C U16C C61G reads at most 0.5; that for C4A G44A C49U U54G C66U A70C, 0.503; that for U32C A42C G44C G52C, 0.548. A14C C30A A40U: the yeast fitness was at most 0.5. The value for C30U U32G A37G was at most 0.5; that for U26C C61U U64A was 0.526. The result for C5G C33G C55U reads 0.875; that for A20G G41A A70G, 0.571.

Turning to G52C G68C, the yeast fitness is 0.639. C33G U59A C60G C61G: the yeast fitness is at most 0.5.

Take U19G A20U C27G C66U: the yeast fitness was at most 0.5. The value for A15C U16C A37C A43C was at most 0.5; that for U16A U64C was 0.929; that for C11U C22G A69C was 0.653. The result for G17A U47G G67A A69C reads 0.559. The value for C5U G38C G39C A40G G44A C46G G52A U59G was at most 0.5; that for G10A C24A C29G U35A A36U was at most 0.5; that for C22A U28G C31G A42U was at most 0.5.

Turning to C5G G23A, the yeast fitness was 0.668.

As for C11A U28G C33A A42C A65U, the yeast fitness was at most 0.5. The result for A40C A57G A70C reads 0.55; that for C5G U26C U32A, 0.604; that for C5G A14C C29U C33G A65C, at most 0.5. In the case of A15G C29G C31A A37G, the yeast fitness was at most 0.5. The result for U3C A36U G39A reads at most 0.5; that for A14G A20C A43U C55G, at most 0.5; that for U8G U13A C30U G39C C55G, 0.526. The value for G10C C33G C46G C62G was at most 0.5; that for C11G U16A U28C C29U G39A U59G U64A was at most 0.5. The value for C11U A21C C27G G39C C66U was at most 0.5; that for C27G C30G C62A was at most 0.5; that for U8A U28A C33A A36U A57G was at most 0.5. With C31U G68U, the yeast fitness was found to be 0.846. The value for G41C G56A A65G C66U was at most 0.5; that for C29G C33U A45U was at most 0.5; that for C33A G44A was 0.617. C4A A45U G51A: the yeast fitness was at most 0.5. In the case of G39C A43C G56A C60G, the yeast fitness was at most 0.5. Take C24U C31G A65U: the yeast fitness turned out to be 0.508. The result for U3G G41A reads 0.748; that for A20G G50C C60G, 0.634. Regarding U8C A36C G67C, the yeast fitness is at most 0.5. In the case of G12A C27G A65G G68U, the yeast fitness was found to be 0.544. The value for A14U A15U C27A C29G G44C C66A A70G was at most 0.5. As to A37G A70G, the yeast fitness amounted to 0.832. The value for U2A C5G C24U C30G A70C was 0.54; that for U8A U13A C29G A45C G68C A69G was at most 0.5; that for G6C U13G C55G was 0.659. The value for U2G A15G G17A G52C A65G was 0.558; that for G12C A42G U54G was at most 0.5. The result for U2G G25C G52A A57C A70C reads at most 0.5; that for C22G G44C, 0.942; that for C4A A21C C22U G50C G51A A70U, 0.559. As to C11A U16C G18C A45C A57C G67A G68C, the yeast fitness is at most 0.5. The result for C24G G38C C46A U53C C61G reads at most 0.5. The value for C11U U13A C62U was 0.721; that for U19C G56C was 0.67.

For A15G G17A C29G C31U C46A, the yeast fitness is at most 0.5. The value for G39A A57G was 0.79; that for U8G U28G C34A was at most 0.5.

Consider C4A G63U, for which the yeast fitness was 0.624. The value for C4G U19A A37U A42G was 0.55; that for U2G C4U A36U was 0.587; that for C4A A40U A42G C55G was at most 0.5. The value for G25C G41C G68C was 0.565; that for U32G A45G C49U was at most 0.5; that for G18C A57G U59A C62U was at most 0.5.

As to U28C C33A C49U C55G, the yeast fitness is at most 0.5.

In the case of A45C A69G, the yeast fitness is 1.06. The value for A14G C29G C31U C55U A69C was at most 0.5; that for U8C G25C C33A C61U was at most 0.5. Take C4U C5G U28C A65G: the yeast fitness is 0.562. Consider A15G C62U, for which the yeast fitness came out at 0.994. In the case of U2C C62U G68C A69G, the yeast fitness is at most 0.5. The result for A15C A20C C55G A70G reads at most 0.5; that for C29G A43U A70U, 0.563. The result for C11U A15U U35G G44C A69G reads 0.774; that for G39A A43U A57G, 0.562. The value for G9A C33U A36U was 0.536. G12A A14U A57G C61U: the yeast fitness was at most 0.5. The value for U16G U28G C34U G63C was 0.608; that for U7G C27G U28G G39C A42G was at most 0.5; that for A21U G58A was 0.721. The value for C22A C24U C30U C31G C66U was 0.615; that for C4A G9A C22A C27G U53A A65G was at most 0.5; that for G6A G10C C29U was at most 0.5. The value for C29G U35G G41C C62U U64A was 0.602; that for G9C C27U A42U G63C was at most 0.5. G51A G67U: the yeast fitness stood at 0.709. For G18C U28G, the yeast fitness stood at 0.727. Take U7G G39C: the yeast fitness amounted to 0.632.

Turning to G6C A15G C22A C29G A37C, the yeast fitness is at most 0.5.

As for C5U G51C G56C A69U, the yeast fitness is at most 0.5. The result for U47C U59A A65C A70C reads at most 0.5; that for C29G C60G C61U, 0.52; that for C5G A21G C30U A40U, at most 0.5.

On to G23A C29A C31G, for which the yeast fitness is 0.664. The value for A14U A21G G39C A45G was at most 0.5; that for A15C U19C was 1.03; that for U32A A37G G48A C60G G68A was at most 0.5. The value for A40C C46U G52C was at most 0.5; that for G6A C11U C30U G67A was at most 0.5; that for G9A A36G C46U was 0.683. The result for A15G C22G G23C A43C G50C A70U reads at most 0.5; that for G10A C24G G68A, 0.735. A20C A40U C60G A65C: the yeast fitness is at most 0.5. The value for C4U U32A C49U was 0.61; that for C29U C30A A45C was 0.563. Take U32C A40G A70C: the yeast fitness worked out at 0.634. The result for C34G G50A U59A reads at most 0.5; that for C24G A36G, 0.557. The result for G18A C34G G48C C49U reads 0.698. The value for G9A C29G C30G C46G was at most 0.5; that for C4G A21U was 0.696; that for U19C A37U was 1.08.

In the case of G9A A15U G41A, the yeast fitness is at most 0.5. Consider U2G U28G U59A, for which the yeast fitness is at most 0.5. The result for C31U U32A U35C reads 0.593. The result for C27G C34G A57G G67C A69U reads at most 0.5; that for G12C A69U, 0.935. The result for U7A G23C C33G A42G C46U U64C reads at most 0.5. Turning to G12C A15C U19A C34U C49G A69U, the yeast fitness is at most 0.5. The result for U3C C49U reads 0.891; that for U19C A36U, 0.566.
